# Assay results taken from ChEMBL document CHEMBL4819017 (Eur J Med Chem, 2021).
# Experiments:
# [1] = organism: Homo sapiens; assay: Selectivity ratio of Ki for human p110delta/p85alpha to Ki for human p110alpha/p85alpha using PIP2 as substrate in presence of ATP
# Method in brief: (§1)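 Ki from a PI3-kinase HTRF assay run per manufacturer. Enzyme levels: p110α/p85α and p110δ/p85α 100 pM, p110β/p85α 500 pM, p110γ 4 nM. ATP at 50× KM: 200 μM (α, δ), 250 μM (β), 100 μM (γ). PIP2 10 μM. Activity normalized to no-compound control. Ratio is the isoform Ki over the α Ki.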
# [2] = organism: Homo sapiens; assay: Selectivity ratio of Ki for human p110gamma to Ki for human p110alpha/p85alpha using PIP2 as substrate in presence of ATP; method in brief: as §1
# [3] = Clearance in BALB/c mouse at 5 mg/kg, iv measured for 8 hrs; format: ADME, organism-based; details: in vivo
# Method in brief: (§2)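 BALB/c mice dosed I.V. or P.O. at the stated dose; plasma levels followed for 8 h. Parameters from noncompartmental analysis: AUC (h.ng/ml), T1/2 (h), Cl (L/h/Kg), Vd (L/Kg), Cmax (ng/ml), Tmax (h).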
# [4] = Plasma concentration in BALB/c mouse at 10 mg/kg, po measured for 8 hrs; format: ADME, organism-based
# Method in brief: (§3)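 Dosing in BALB-C mice intravenously or orally, with plasma sampled over 8 h. Parameters (AUC, T1/2, Cl, Vd, Cmax, Tmax) come from a noncompartmental model. Units: AUC h.ng/ml, Vd L/Kg, Cmax ng/ml, Tmax h.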
# [5] = molecular target: Serine/threonine-protein kinase mTOR (Homo sapiens, UniProt P42345); assay: Inhibition of recombinant human GST tagged mTOR (1360 to 2549 residues) expressed in baculovirus expression system measured by LanthaScreen assay
# Method in brief: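 mTOR inhibition measured by LanthaScreen assay; IC50 values average two independent experiments.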
# [6] = Inhibition of p110alpha E545K mutant/p85alpha (unknown origin) using PIP2:3PS lipid kinase as substrate in presence of ATP measured by ADP-Glo lipid kinase assay; design: species or system Homo sapiens
# Method in brief: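 Lipid kinase assay with PIP2:3PS substrate held at 3.25 µM. Activity normalized to no-compound control for each enzyme and fitted to a variable-slope sigmoidal dose-response curve.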
# [7] = AUC (infinity) in BALB/c mouse at 5 mg/kg, iv measured for 8 hrs; format: ADME, organism-based; design: route intravenous, dose 5 mg/kg, time 8 hrs; details: in vivo; method in brief: as §2
# [8] = molecular target: Cytochrome P450 2D6 (Homo sapiens, UniProt P10635); assay: Inhibition of CYP2D6 (unknown origin) using Luciferin-ME-EG as substrate at 10 uM preincubated with enzyme and substrate for 5 mins followed by addition of NADPH regeneration system and measured after 60 mins by luminescence method; format: ADME
# Method in brief: (§4)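 P450-Glo luminescence assays with these substrates: Luciferin-ME (CYP1A2), Luciferin-PPXE (CYP3A4), Luciferin-H (CYP2C9), LuciferinH-EG (CYP2C19), Luciferin-ME-EG (CYP2D6). Compounds run in 1/3 serial dilutions from 10 µM in 0.5% DMSO with enzyme and substrate. After 5 min preincubation, NADPH regeneration reagent added; 60 min at 37 °C, then detection reagent for 30 min. Background subtracted.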
# [9] = organism: Homo sapiens; assay: Selectivity ratio of IC50 for recombinant human GST tagged mTOR (1360 to 2549 residues) expressed in baculovirus expression system to IC50 for human full length p110alpha (1 to 1068 residues) expressed in baculovirus-infected Sf21 cells
# Method in brief: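 mTOR activity measured by LanthaScreen assay. PI3K-α activity measured by ADP Hunter Plus (ADP accumulation, fluorescence ex 544/em 580 nm), normalized to no-compound control and fitted to a sigmoid dose-response curve. IC50s are the average of two independent experiments. Ratio is mTOR IC50 over PI3K-α IC50.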
# [10] = Half life in BALB/c mouse at 5 mg/kg, iv measured for 8 hrs; format: ADME, organism-based; details: in vivo; method in brief: as §2
# [11] = molecular target: T1, Cytochrome P450 1A2 (Homo sapiens, UniProt P05177); assay: Inhibition of CYP1A2 (unknown origin) using Luciferin-ME as substrate at 10 uM preincubated with enzyme and substrate for 5 mins followed by addition of NADPH regeneration system and measured after 60 mins by luminescence method; format: ADME; method in brief: as §4
# T1 sequence (P05177 whole entry): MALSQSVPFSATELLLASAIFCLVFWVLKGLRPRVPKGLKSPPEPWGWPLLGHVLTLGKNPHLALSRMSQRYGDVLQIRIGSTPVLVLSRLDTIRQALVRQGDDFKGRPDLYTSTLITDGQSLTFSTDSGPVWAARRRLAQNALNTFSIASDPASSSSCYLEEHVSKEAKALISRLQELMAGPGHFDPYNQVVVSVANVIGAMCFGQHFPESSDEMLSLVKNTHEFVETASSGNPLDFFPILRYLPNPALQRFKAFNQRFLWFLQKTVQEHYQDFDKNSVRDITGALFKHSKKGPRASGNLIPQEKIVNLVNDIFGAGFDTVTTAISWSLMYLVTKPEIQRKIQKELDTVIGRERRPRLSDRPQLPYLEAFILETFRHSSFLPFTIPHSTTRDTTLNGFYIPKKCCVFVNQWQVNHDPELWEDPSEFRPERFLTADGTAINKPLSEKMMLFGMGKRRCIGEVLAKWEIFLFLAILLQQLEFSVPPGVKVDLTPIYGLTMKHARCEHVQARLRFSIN
# [12] = Half life in BALB/c mouse at 10 mg/kg, po measured for 8 hrs; format: ADME, organism-based; details: in vivo; method in brief: as §2
# [13] = Volume of distribution in BALB/c mouse at 5 mg/kg, iv measured for 8 hrs; format: ADME, organism-based; details: in vivo; method in brief: as §3
# [14] = Inhibition of PI3K/mTOR in human MCF7 cells assessed as reduction of AKT phosphorylation at Thr308 residue measured after 3 hrs by western blot assay; format: cell-based; details: MCF7, 3 h
# Method in brief: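 MCF7 cells treated for 3 h across a dose range, washed and lysed with phosphatase and protease inhibitors. Lysates run on 10% SDS-PAGE and blotted, antibodies incubated overnight at 4 °C.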
# [15] = molecular target: PI3-kinase p110-delta/p85-alpha (Homo sapiens, UniProt O00329); assay: Inhibition of human p110delta/p85alpha using PIP2 as substrate in presence of ATP measured by HTRF assay; format: protein-complex assay
# [16] = Metabolic stability in human liver microsomes assessed as parent compound remaining in presence of NADPH regenerating system at 0.5 uM measured after 15 mins by LC-MS/MS analysis; format: ADME, Microsome; details: read-out: Stabilty
# Method in brief: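 Human, mouse or rat liver microsomes at 0.5 mg/ml protein with compound at 0.5 µM and NADPH-regenerating system, 37 °C with shaking. Control wells contain 0.1 M potassium phosphate instead of the regenerating system. Reaction stopped with acetonitrile/0.1% formic acid, centrifuged, supernatant analyzed by LC-MS/MS. Result is percent parent compound remaining.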
# [17] = Oral bioavailability in BALB/c mouse at 10 mg/kg measured for 8 hrs; format: ADME, organism-based; details: in vivo; method in brief: as §2
# [18] = molecular target: Phosphatidylinositol 4,5-bisphosphate 3-kinase catalytic subunit alpha isoform (Homo sapiens, UniProt P42336); assay: Inhibition of human full length p110alpha (1 to 1068 residues) expressed in baculovirus-infected Sf21 cells by ADP-Hunter Plus assay
# Phosphatidylinositol 4,5-bisphosphate 3-kinase catalytic subunit alpha isoform, sequence (P42336 whole entry, the tested form may be a part, canonical isoform): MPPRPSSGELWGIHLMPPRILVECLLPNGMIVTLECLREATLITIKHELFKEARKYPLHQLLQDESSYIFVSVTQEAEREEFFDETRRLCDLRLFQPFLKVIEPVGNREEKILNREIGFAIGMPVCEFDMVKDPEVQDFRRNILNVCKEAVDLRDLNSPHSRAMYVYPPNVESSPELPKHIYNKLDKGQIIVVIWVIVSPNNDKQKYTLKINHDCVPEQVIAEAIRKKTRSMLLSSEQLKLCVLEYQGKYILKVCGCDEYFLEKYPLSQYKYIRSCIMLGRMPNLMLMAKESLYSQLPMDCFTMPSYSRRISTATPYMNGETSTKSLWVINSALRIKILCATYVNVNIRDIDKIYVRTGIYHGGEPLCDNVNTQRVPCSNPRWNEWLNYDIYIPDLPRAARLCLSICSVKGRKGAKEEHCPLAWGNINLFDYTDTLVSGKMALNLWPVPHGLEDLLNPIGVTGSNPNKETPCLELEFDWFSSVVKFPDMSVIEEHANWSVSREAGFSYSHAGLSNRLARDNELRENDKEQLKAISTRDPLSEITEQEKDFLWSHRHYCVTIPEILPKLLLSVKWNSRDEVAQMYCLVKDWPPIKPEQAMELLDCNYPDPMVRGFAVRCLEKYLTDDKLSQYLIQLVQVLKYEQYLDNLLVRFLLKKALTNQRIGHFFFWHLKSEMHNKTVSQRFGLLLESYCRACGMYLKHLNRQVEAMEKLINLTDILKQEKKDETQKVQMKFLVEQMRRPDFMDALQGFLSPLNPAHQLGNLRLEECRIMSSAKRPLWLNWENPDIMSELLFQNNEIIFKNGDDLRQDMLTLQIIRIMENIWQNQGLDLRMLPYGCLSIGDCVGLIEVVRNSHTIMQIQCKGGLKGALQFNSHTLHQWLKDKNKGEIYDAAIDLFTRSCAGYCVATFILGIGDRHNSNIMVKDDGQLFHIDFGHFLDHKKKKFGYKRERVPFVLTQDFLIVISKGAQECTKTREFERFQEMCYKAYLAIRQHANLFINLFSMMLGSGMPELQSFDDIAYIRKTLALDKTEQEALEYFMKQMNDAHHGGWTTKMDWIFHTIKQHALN
# Cytochrome P450 2D6, sequence (P10635 whole entry): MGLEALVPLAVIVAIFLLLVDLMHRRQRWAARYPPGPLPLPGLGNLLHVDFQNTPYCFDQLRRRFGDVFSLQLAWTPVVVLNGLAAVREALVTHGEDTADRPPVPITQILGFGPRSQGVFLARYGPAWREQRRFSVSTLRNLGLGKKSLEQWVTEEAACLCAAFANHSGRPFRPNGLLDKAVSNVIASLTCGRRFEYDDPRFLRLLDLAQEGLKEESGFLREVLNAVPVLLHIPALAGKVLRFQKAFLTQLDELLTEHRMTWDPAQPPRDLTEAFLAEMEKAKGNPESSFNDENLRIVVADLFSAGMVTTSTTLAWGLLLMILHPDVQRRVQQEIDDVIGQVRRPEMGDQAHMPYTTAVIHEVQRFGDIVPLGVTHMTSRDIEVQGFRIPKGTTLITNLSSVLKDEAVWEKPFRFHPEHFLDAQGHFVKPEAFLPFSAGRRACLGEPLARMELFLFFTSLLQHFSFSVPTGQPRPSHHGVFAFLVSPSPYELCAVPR
# PI3-kinase p110-delta/p85-alpha, sequence (P27986 whole entry): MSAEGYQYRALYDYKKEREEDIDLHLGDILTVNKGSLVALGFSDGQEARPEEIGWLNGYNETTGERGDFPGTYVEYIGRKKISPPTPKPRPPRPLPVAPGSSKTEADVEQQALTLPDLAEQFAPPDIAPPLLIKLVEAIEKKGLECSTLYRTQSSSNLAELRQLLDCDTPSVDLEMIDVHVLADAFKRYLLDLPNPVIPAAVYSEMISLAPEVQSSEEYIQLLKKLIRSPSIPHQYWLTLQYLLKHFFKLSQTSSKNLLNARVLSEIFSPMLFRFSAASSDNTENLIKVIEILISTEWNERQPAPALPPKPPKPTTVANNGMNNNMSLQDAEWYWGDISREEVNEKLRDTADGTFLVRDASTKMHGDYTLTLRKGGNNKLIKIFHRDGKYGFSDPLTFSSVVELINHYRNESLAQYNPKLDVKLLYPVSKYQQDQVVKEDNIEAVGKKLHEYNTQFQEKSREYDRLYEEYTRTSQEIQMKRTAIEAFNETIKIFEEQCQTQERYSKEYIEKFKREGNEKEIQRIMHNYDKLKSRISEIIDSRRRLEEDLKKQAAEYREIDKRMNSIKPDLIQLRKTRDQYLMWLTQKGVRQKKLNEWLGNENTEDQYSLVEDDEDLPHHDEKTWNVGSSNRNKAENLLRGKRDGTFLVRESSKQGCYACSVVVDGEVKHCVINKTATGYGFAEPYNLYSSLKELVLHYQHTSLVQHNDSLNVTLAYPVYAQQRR
# PI3-kinase p110-delta/p85-alpha, sequence (O00329 whole entry): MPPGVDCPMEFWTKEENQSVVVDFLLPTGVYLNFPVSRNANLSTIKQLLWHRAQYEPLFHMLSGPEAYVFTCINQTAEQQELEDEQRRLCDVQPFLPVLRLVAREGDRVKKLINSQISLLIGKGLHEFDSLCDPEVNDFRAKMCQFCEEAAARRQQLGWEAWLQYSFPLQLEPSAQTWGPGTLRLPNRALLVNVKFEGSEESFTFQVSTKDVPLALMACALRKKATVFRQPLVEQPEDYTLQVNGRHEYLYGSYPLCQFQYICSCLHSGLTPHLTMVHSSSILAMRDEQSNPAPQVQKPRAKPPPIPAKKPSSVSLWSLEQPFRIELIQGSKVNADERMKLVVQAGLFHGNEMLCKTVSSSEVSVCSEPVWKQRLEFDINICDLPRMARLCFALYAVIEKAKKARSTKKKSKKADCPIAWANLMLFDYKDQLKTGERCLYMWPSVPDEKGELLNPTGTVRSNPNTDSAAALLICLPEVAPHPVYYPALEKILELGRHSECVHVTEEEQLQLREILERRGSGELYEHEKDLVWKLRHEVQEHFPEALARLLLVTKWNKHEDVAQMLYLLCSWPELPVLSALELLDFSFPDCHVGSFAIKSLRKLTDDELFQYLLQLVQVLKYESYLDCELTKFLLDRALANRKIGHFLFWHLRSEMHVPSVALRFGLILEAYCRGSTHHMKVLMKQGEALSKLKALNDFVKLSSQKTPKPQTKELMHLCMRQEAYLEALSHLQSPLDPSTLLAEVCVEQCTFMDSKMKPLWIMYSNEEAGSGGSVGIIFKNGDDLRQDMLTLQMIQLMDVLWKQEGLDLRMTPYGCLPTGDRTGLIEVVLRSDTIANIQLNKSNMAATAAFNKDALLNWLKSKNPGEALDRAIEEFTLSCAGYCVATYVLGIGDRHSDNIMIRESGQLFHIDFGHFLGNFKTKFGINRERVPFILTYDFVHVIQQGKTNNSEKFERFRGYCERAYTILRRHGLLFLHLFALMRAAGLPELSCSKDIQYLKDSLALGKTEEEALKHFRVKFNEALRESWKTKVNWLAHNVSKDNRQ
smiles,measurement,setting,value
COc1ncc2cc1NS(=O)(=O)c1cccc(c1)C(=O)NCc1cncc(c1)-c1cnc3ccc-2cn13,Selectivity ratio,[1],0.4
same,Selectivity ratio,[2],6.3
same,clearance,[3],31.5 mL/min/kg
same,concentration at 8 h,[4],202 ng/mL
same,IC50,[5],3.3 nM
same,Ki,[6],0.14 nM
same,AUC(0-inf),[7],2640 ng·h/mL
same,IC50,[8],> 30000 nM
same,Ratio IC50,[9],4.1
same,half-life,[10],2.59 h
same,IC50,[11],> 30000 nM
same,half-life,[12],5.22 h
same,Vd,[13],5.98 L/kg
same,EC50,[14],0.14 nM
same,Ki,[15],0.06 nM
same,"remaining at 0.25 h, 0.5 µM",[16],100%
same,bioavailability,[17],84.6%
same,IC50,[18],0.8 nM
